Assay outcomes: PubChem BioAssay, Johns Hopkins Ion Channel Center
MrgX1 antag: blocks BAM8-22 activation of human MrgX1 receptor; Q96LB2; MRGX1-HEK293 calcium flux, Fluo-4, BAM8-22 antagonism; hits give low values; B-score at 10 µM; 310,000 tested, 1.3% active;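 active = calcium-response B-score plate-corrected more than 3 library SD below zero, starting fluorescence within 5 deviations, no agonist response on first addition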;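 note: peak minus trough fluorescence over baseline after final BAM8-22 challenge near maximal dose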
Target sequence (Q96LB2 whole entry, looked up): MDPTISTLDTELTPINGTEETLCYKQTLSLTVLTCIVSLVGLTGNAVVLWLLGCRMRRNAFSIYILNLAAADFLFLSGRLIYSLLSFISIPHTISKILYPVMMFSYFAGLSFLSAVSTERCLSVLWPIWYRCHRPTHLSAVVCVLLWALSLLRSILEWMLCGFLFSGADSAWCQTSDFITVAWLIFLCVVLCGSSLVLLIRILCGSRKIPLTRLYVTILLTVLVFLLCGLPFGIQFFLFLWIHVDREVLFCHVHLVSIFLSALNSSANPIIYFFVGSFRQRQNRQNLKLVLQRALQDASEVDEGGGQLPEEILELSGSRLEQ
RGS4 act: RGS4 potentiation or activation | HEK293 M3R/inducible RGS4, carbachol calcium flux Fluo4; hits give low values | B-score at 10 µM | 310,000 tested, 0.92% active;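 active = B-score of the integrated calcium signal more than 4 SD below the library mean, with starting fluorescence not abnormally high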;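 note: negative B-score means reduced calcium response which marks RGS4 activation or potentiation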
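Also added: carbachol at ECmax as muscarinic agonist stimulus; Assay system: HEK293 cells with stable M3R and inducible RGS4; Timing: overnight RGS4 induction, 30 min dye load 37 °C, 20 min compound RT; Measured by: Fluo4-AM (2 µM) calcium-flux fluorescence, kinetic read.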
MrgX1 PAM: human MrgX1 positive allosteric modulation, primary screen. Q96LB2. MrgX1-HEK293, Fluo-4 calcium flux, FDSS; hits give high values. B-score at 10 µM. 310,000 tested, 0.63% active;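 active = plate-corrected calcium response at least 3 library SD above typical, normal starting fluorescence, not activating the receptor alone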;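 note: compound read alongside a low EC10 to EC30 dose of BAM8-22 agonist; peak minus trough fluorescence over baseline measured at the second addition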
RGS4 inh: human RGS4 inhibition; 310,000 tested, 0.45% active; B-score at 10 µM; AID 463165; HEK293 M3R/RGS4 inducible, Fluo-4 calcium flux; hits give high values; triggered by carbachol at its EC20; P49798;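 active = B-score, a plate-corrected calcium signal, over three deviations above library mean, with baseline fluorescence within five deviations of library mean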;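 note: RGS4 expression induced by doxycycline in cells with stable M3 receptor; B-score is computed from the integrated fluorescence ratio over baseline after carbachol; higher B-score means a larger calcium signal and so more RGS4 inhibition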
Target sequence (P49798 whole entry, looked up): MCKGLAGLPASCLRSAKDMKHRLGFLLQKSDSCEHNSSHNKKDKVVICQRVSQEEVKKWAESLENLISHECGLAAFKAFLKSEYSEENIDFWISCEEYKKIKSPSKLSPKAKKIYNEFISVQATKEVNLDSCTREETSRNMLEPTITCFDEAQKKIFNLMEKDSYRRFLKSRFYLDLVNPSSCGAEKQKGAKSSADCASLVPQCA
MrgX1 agonist: activates human MrgX1 receptor signaling. MrgX1-HEK293 cells, Fluo-4 calcium fluorescence, agonist mode; hits give high values. 310,000 tested, 0.44% active. AID 588627. B-score at 10 µM. Q96LB2;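 active = calcium response B-score plate-corrected fluorescence ratio at least 3 library SD, with starting fluorescence B-score inside 5 SD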
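Assay system: stable human MrgX1 HEK293 cell line. Quantity: 15,000 cells per well. Schedule: cells plated overnight, dye loaded 0.5 h 37 °C, 0.5 h room temperature. Detection: Fluo-4 NW calcium-flux fluorescence, kinetic read. Read-out basis: peak-minus-minimum fluorescence over baseline, converted to B scores. Control set: positive and negative control wells on each plate.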
Active calls of the source: *. In the library only some 3.5% were active in any assay of this set; here they are far more common.

Cc1ccc(OCc2cc(C(=O)N(C)Cc3cc(C4CC4)n[nH]3)no2)cc1C was read as MrgX1 antag inactive, RGS4 act inactive, MrgX1 PAM inactive, RGS4 inh inactive and MrgX1 agonist inactive.
Nc1ccc(-n2cnc3cc([N+](=O)[O-])ccc32)cc1 was read as MrgX1 antag inactive, RGS4 act inactive, MrgX1 PAM inactive, RGS4 inh inactive and MrgX1 agonist inactive.
For Cc1ccc([N+](=O)[O-])cc1N(CC(=O)N1CCCCC1)S(C)(=O)=O the results were MrgX1 antag inactive, RGS4 act inactive, MrgX1 PAM 7.49*, RGS4 inh inactive and MrgX1 agonist inactive.
`CCCn1c(SCC(N)=O)nc2c(c1=O)C1(CCCC1)Cc1ccccc1-2` gave MrgX1 antag inactive, RGS4 act inactive, MrgX1 PAM inactive, RGS4 inh inactive and MrgX1 agonist inactive.
For CC(=O)N1CCN(Cc2nc3cc(NC(=O)c4cccc(Br)c4)ccc3n2C)CC1 the results were MrgX1 antag inactive, RGS4 act inactive, MrgX1 PAM inactive, RGS4 inh inactive and MrgX1 agonist inactive.
Screening Cc1ccc(OCc2nc(-c3ccc(Cl)cc3)n[nH]2)cc1 returned MrgX1 antag inactive, RGS4 act inactive, MrgX1 PAM inactive, RGS4 inh inactive and MrgX1 agonist inactive.
O=[N+]([O-])c1ccc(Nc2nc(N/N=C/c3cccc(F)c3)nc(N3CCCC3)n2)cc1 was read as MrgX1 antag inactive, RGS4 act inactive, MrgX1 PAM inactive, RGS4 inh inactive and MrgX1 agonist inactive.
Screening O=C(CN(Cc1ccc(F)cc1)C(=O)Cn1nnc2ccccc21)NCC1CCCO1 (stereo not drawn) returned MrgX1 antag inactive, RGS4 act inactive, MrgX1 PAM 16.5*, RGS4 inh inactive and MrgX1 agonist inactive.
Cc1cc(C)c2nc(N3CCC(C(=O)NCCCN4CC(C)CC(C)C4)CC3)sc2c1 (stereo not drawn) was read as MrgX1 antag inactive, RGS4 act -10.1*, MrgX1 PAM inactive, RGS4 inh inactive and MrgX1 agonist inactive.
O=C(O)COc1cccc(/C=C2/SC(=S)N(Cc3ccccc3)C2=O)c1 was read as MrgX1 antag inactive, RGS4 act inactive, MrgX1 PAM inactive, RGS4 inh 5.69* and MrgX1 agonist inactive.
`Cc1nn(-c2ccccc2)c2c1C(c1ccc([N+](=O)[O-])cc1)N1C(=N2)C(=O)Nc2ccccc21` (stereo not drawn) gave MrgX1 antag inactive, RGS4 act -9.03*, MrgX1 PAM inactive, RGS4 inh inactive and MrgX1 agonist inactive.
COCCCn1c(SCC(=O)OC2CCCCC2)nnc1-c1cccs1 was read as MrgX1 antag -5.84*, RGS4 act inactive, MrgX1 PAM inactive, RGS4 inh inactive and MrgX1 agonist inactive.
O=C(Nc1cccnc1Cl)c1cc(-c2cccc(O)c2)on1 was read as MrgX1 antag inactive, RGS4 act inactive, MrgX1 PAM inactive, RGS4 inh inactive and MrgX1 agonist inactive.
For COc1ccc(/C=N/Nc2nnc(Cc3ccccc3)c(=O)[nH]2)cc1 the results were MrgX1 antag inactive, RGS4 act inactive, MrgX1 PAM inactive, RGS4 inh inactive and MrgX1 agonist 27.8*.
`CNC[C@H](Cc1ccccc1)NC[C@@H](Cc1cccc2ccccc12)NCCc1ccc(C)cc1` gave MrgX1 antag inactive, RGS4 act -8.2*, MrgX1 PAM inactive, RGS4 inh inactive and MrgX1 agonist inactive.
For O=[N+]([O-])c1nn(-c2ccc3c(c2)OCCO3)n(O)c1=NC1CCN(Cc2ccccc2)CC1 the results were MrgX1 antag -5.1*, RGS4 act inactive, MrgX1 PAM inactive, RGS4 inh inactive and MrgX1 agonist inactive.
O=C(CC(=O)c1ccccc1O)c1cccc(F)c1 was read as MrgX1 antag inactive, RGS4 act inactive, MrgX1 PAM inactive, RGS4 inh inactive and MrgX1 agonist inactive.
O=C(CNS(=O)(=O)c1ccc([N+](=O)[O-])cc1)N/N=C\c1ccc(O)cc1 was read as MrgX1 antag -6.05*, RGS4 act inactive, MrgX1 PAM 9.15*, RGS4 inh inactive and MrgX1 agonist inactive.
`O=C(Nc1cccc(Cl)c1)c1cc(N=Nc2ccc([N+](=O)[O-])cc2Cl)ccc1O` gave MrgX1 antag -4.62*, RGS4 act inactive, MrgX1 PAM inactive, RGS4 inh inactive and MrgX1 agonist inactive.
Screening COc1ccccc1NC(=S)N(C(C)C)C(C)c1ccccn1 (stereo not drawn) returned MrgX1 antag inactive, RGS4 act inactive, MrgX1 PAM inactive, RGS4 inh inactive and MrgX1 agonist inactive.
For Cc1c(N(C)S(=O)(=O)c2cc(C(=O)NCC3CCCO3)ccc2Cl)c(=O)n(-c2ccccc2)n1C (stereo not drawn) the results were MrgX1 antag inactive, RGS4 act inactive, MrgX1 PAM inactive, RGS4 inh inactive and MrgX1 agonist inactive.
Screening COc1ccc2c(c1)C=C(CN1CCN(C3CCCC3)C(CCO)C1)CO2 (stereo not drawn) returned MrgX1 antag inactive, RGS4 act -6.98*, MrgX1 PAM inactive, RGS4 inh inactive and MrgX1 agonist inactive.
Screening CC1(c2ccc([N+](=O)[O-])cc2)NC(=O)N(CC(=O)c2ccc3c(c2)OCO3)C1=O (stereo not drawn) returned MrgX1 antag inactive, RGS4 act inactive, MrgX1 PAM inactive, RGS4 inh inactive and MrgX1 agonist inactive.
For COc1ccc(/C=N/NC(=O)CC(=O)NCc2cccnc2)cc1[N+](=O)[O-] the results were MrgX1 antag inactive, RGS4 act inactive, MrgX1 PAM inactive, RGS4 inh inactive and MrgX1 agonist inactive.
For NC(=O)c1ccc(N2CCCCCC2)c([N+](=O)[O-])c1 the results were MrgX1 antag -5.65*, RGS4 act inactive, MrgX1 PAM inactive, RGS4 inh inactive and MrgX1 agonist inactive.
Cc1cccc(N(C)S(=O)(=O)c2ccc3c(c2)C(C)(C)C(=O)N3C)c1 was read as MrgX1 antag inactive, RGS4 act inactive, MrgX1 PAM inactive, RGS4 inh inactive and MrgX1 agonist inactive.
`COc1ccc2c(/C=N/Nc3ccc(C(=O)O)cc3)c[nH]c2c1` gave MrgX1 antag inactive, RGS4 act inactive, MrgX1 PAM inactive, RGS4 inh inactive and MrgX1 agonist 31.6*.
`CCNC(=S)N/N=C/c1sccc1C` gave MrgX1 antag inactive, RGS4 act inactive, MrgX1 PAM inactive, RGS4 inh inactive and MrgX1 agonist inactive.
Screening Cc1ccc(CNC(=O)CCCn2nc(C)c3c(C)n(-c4ccccc4)nc3c2=O)cc1 returned MrgX1 antag inactive, RGS4 act inactive, MrgX1 PAM inactive, RGS4 inh inactive and MrgX1 agonist inactive.
COc1ccc(C2c3c(-c4ccccc4O)n[nH]c3C(=O)N2Cc2ccco2)cc1OC (stereo not drawn) was read as MrgX1 antag inactive, RGS4 act inactive, MrgX1 PAM inactive, RGS4 inh inactive and MrgX1 agonist inactive.
